From ChEMBL document CHEMBL1221233, “4''-O-(omega-Quinolylamino-alkylamino)propionyl derivatives of selected macrolides with the activity against the key erythromycin resistant respiratory pathogens” (2010)
Converted amounts (≈) assume the structure as drawn.

Legend:
Type in all cases: functional
[1] = system: Haemophilus influenzae; test: Antibacterial activity against Haemophilus influenzae ATCC 49247 by broth microdilution method
Outline: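 MIC by broth microdilution following CLSI guidelines, expressed in units of lg/mL. Twofold dilutions prepared in 96-well plates. H. influenzae grown on Mueller-Hinton chocolate agar before testing.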

[2] = system: Streptococcus pyogenes; test: Antibacterial activity against constitutive MLS resistance sStreptococcus pyogenes 166 GR-Micro by broth microdilution method
Outline: (§1)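 MIC by CLSI broth microdilution. In the streptococcal medium, 5% horse serum replaced lysed blood. Compounds were tested as two-fold serial dilutions. Strains were first grown on Columbia agar with 5% sheep blood. The MIC was read as the lowest concentration inhibiting growth.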

[3] = system: Staphylococcus aureus; test: Antibacterial activity against efflux-mediated macrolide-resistance Staphylococcus aureus PK1 by broth microdilution method
Outline: (§2)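 Staphylococci were grown on Mueller-Hinton agar and then tested by CLSI-guideline broth microdilution against two-fold serial dilutions of compound. The result was recorded as the minimum inhibitory concentration.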

[4] = system: Streptococcus pneumoniae; test: Antibacterial activity against efflux-mediated macrolide-resistance Streptococcus pneumoniae Ci137 by broth microdilution method; outline: as §1
[5] = system: Streptococcus pyogenes; test: Antibacterial activity against efflux-mediated macrolide-resistance Streptococcus pyogenes 2 Finland by broth microdilution method; outline: as §1
[6] = system: Staphylococcus aureus; test: Antibacterial activity against inducible resistance to macrolide, licosamide and streptogramin Staphylococcus aureus 90256 by broth microdilution method; outline: as §2
[7] = system: Streptococcus pneumoniae; test: Antibacterial activity against inducible resistance to macrolide and constitutive resistance to lincosamide Streptococcus pneumoniae 134 GR M by broth microdilution method; outline: as §1
[8] = system: Streptococcus pneumoniae; test: Antibacterial activity against constitutive MLS resistance Streptococcus pneumoniae 58 by broth microdilution method; outline: as §1

Compound	MIC [1] [µg/mL]	MIC [2] [µg/mL]	MIC [3] [µg/mL]	MIC [4] [µg/mL]	MIC [5] [µg/mL]	MIC [6] [µg/mL]	MIC [7] [µg/mL]	MIC [8] [µg/mL]
CC[C@H]1OC(=O)[C@H](C)[C@@H](O[C@H]2C[C@@](C)(OC)[C@@H](OC(=O)CCNCCNc3ccc4c(=O)c(C(=O)O)cn(C)c4c3)[C@H](C)O2)[C@H](C)[C@@H](O[C@@H]2O[C@H](C)C[C@H](N(C)C)[C@H]2O)[C@](C)(O)C[C@@H](C)C(=O)[C@H](C)[C@@H](O)[C@]1(C)O	8 (≈ 7.62 µM)	≤ 0.125	1 (≈ 0.953 µM)	≤ 0.125	1 (≈ 0.953 µM)	4 (≈ 3.81 µM)	≤ 0.125	≤ 0.125
CC[C@H]1OC(=O)[C@H](C)[C@@H](O[C@H]2C[C@@](C)(OC)[C@@H](OC(=O)CCNCCNc3cc4c(=O)c(C(=O)O)cn(C5CC5)c4cc3Cl)[C@H](C)O2)[C@H](C)[C@@H](O[C@@H]2O[C@H](C)C[C@H](N(C)C)[C@H]2O)[C@](C)(O)C[C@@H](C)CN(C)[C@H](C)[C@H]2OC(=O)O[C@@]21C	2 (≈ 1.74 µM)	≤ 0.125	0.5 (≈ 0.434 µM)	≤ 0.125	≤ 0.125	1 (≈ 0.869 µM)	≤ 0.125	≤ 0.125
CC[C@H]1OC(=O)[C@H](C)C(=O)[C@H](C)[C@@H](O[C@@H]2O[C@H](C)C[C@H](N(C)C)[C@H]2O)[C@](C)(OC)C[C@@H](C)C(=O)[C@H](C)[C@H]2N(CCCCn3cnc(-c4cccnc4)c3)C(=O)O[C@]12C [TELITHROMYCIN]	2 (≈ 2.46 µM)	16 (≈ 19.7 µM)	≤ 0.125	0.25 (≈ 0.308 µM)	0.5 (≈ 0.616 µM)	≤ 0.125	0.25 (≈ 0.308 µM)	0.25 (≈ 0.308 µM)
CC[C@H]1OC(=O)[C@H](C)[C@@H](O[C@H]2C[C@@](C)(OC)[C@@H](OC(=O)CCNCCNc3cc4c(=O)c(C(=O)O)cn(C5CC5)c4cc3Cl)[C@H](C)O2)[C@H](C)[C@@H](O[C@@H]2O[C@H](C)C[C@H](N(C)C)[C@H]2O)[C@](C)(O)C[C@@H](C)C(=O)[C@H](C)[C@@H](O)[C@]1(C)O	2 (≈ 1.8 µM)	≤ 0.125	0.5 (≈ 0.451 µM)	≤ 0.125	≤ 0.125	4 (≈ 3.6 µM)	≤ 0.125	≤ 0.125
CC[C@H]1OC(=O)[C@H](C)[C@@H](O[C@H]2C[C@@](C)(OC)[C@@H](O)[C@H](C)O2)[C@H](C)[C@@H](O[C@@H]2O[C@H](C)C[C@H](N(C)C)[C@H]2O)[C@](C)(OC)C[C@@H](C)C(=O)[C@H](C)[C@@H](O)[C@]1(C)O [CLARITHROMYCIN]	8 (≈ 10.7 µM)	> 16	> 64	4 (≈ 5.35 µM)	4 (≈ 5.35 µM)	> 64	> 64	> 16
CC[C@H]1OC(=O)[C@H](C)[C@@H](O[C@H]2C[C@@](C)(OC)[C@@H](OC(=O)CCNCCNc3ccc4c(=O)c(C(=O)O)cn(C5CC5)c4c3)[C@H](C)O2)[C@H](C)[C@@H](O[C@@H]2O[C@H](C)C[C@H](N(C)C)[C@H]2O)[C@](C)(O)C[C@@H](C)CN(C)[C@H](C)[C@@H](O)[C@]1(C)O	4 (≈ 3.67 µM)	≤ 0.125	1 (≈ 0.917 µM)	≤ 0.125	≤ 0.125	2 (≈ 1.83 µM)	≤ 0.125	≤ 0.125
CC[C@H]1OC(=O)[C@H](C)[C@@H](O[C@H]2C[C@@](C)(OC)[C@@H](OC(=O)CCNCCCCNc3ccc4c(=O)c(C(=O)O)cn(C)c4c3)[C@H](C)O2)[C@H](C)[C@@H](O[C@@H]2O[C@H](C)C[C@H](N(C)C)[C@H]2O)[C@](C)(O)C[C@@H](C)NC(=O)[C@H](C)[C@@H](O)[C@]1(C)O	> 32	32 (≈ 29.3 µM)	16 (≈ 14.6 µM)	4 (≈ 3.66 µM)	8 (≈ 7.32 µM)	> 32	16 (≈ 14.6 µM)	32 (≈ 29.3 µM)
CC[C@H]1OC(=O)[C@H](C)[C@@H](O[C@H]2C[C@@](C)(OC)[C@@H](OC(=O)CCN(C)CCNc3cc4c(=O)c(C(=O)O)cn(C5CC5)c4cc3Cl)[C@H](C)O2)[C@H](C)[C@@H](O[C@@H]2O[C@H](C)C[C@H](N(C)C)[C@H]2O)[C@](C)(O)C[C@@H](C)CN(C)[C@H](C)[C@@H](O)[C@]1(C)O	1 (≈ 0.878 µM)	≤ 0.125	0.5 (≈ 0.439 µM)	≤ 0.125	≤ 0.125	0.5 (≈ 0.439 µM)	≤ 0.125	≤ 0.125
CC[C@H]1OC(=O)[C@H](C)[C@@H](O[C@H]2C[C@@](C)(OC)[C@@H](OC(=O)CCNCCNc3cc4c(cc3F)c(=O)c(C(=O)O)cn4C3CC3)[C@H](C)O2)[C@H](C)[C@@H](O[C@@H]2O[C@H](C)C[C@H](N(C)C)[C@H]2O)[C@](C)(O)C[C@@H](C)CN(C)[C@H](C)[C@H]2OC(=O)O[C@@]21C	2 (≈ 1.76 µM)	≤ 0.125	0.25 (≈ 0.22 µM)	≤ 0.125	≤ 0.125	1 (≈ 0.882 µM)	≤ 0.125	≤ 0.125
CC[C@H]1OC(=O)[C@H](C)[C@@H](O[C@H]2C[C@@](C)(OC)[C@@H](OC(=O)CCNCCCCNc3ccc4c(=O)c(C(=O)O)cn(C)c4c3)[C@H](C)O2)[C@H](C)[C@@H](O[C@@H]2O[C@H](C)C[C@H](N(C)C)[C@H]2O)[C@](C)(O)C[C@@H](C)CN(C)[C@H](C)[C@@H](O)[C@]1(C)O	16 (≈ 14.6 µM)	8 (≈ 7.32 µM)	8 (≈ 7.32 µM)	2 (≈ 1.83 µM)	4 (≈ 3.66 µM)	> 64	32 (≈ 29.3 µM)	32 (≈ 29.3 µM)
CC[C@H]1OC(=O)[C@H](C)[C@@H](O[C@H]2C[C@@](C)(OC)[C@@H](OC(=O)CCN(C)CCNc3cc4c(cc3F)c(=O)c(C(=O)O)cn4C3CC3)[C@H](C)O2)[C@H](C)[C@@H](O[C@@H]2O[C@H](C)C[C@H](N(C)C)[C@H]2O)[C@](C)(O)C[C@@H](C)CN(C)[C@H](C)[C@@H](O)[C@]1(C)O	4 (≈ 3.56 µM)	2 (≈ 1.78 µM)	1 (≈ 0.891 µM)	≤ 0.125	≤ 0.125	2 (≈ 1.78 µM)	0.25 (≈ 0.223 µM)	0.25 (≈ 0.223 µM)
CC[C@H]1OC(=O)[C@H](C)[C@@H](O[C@H]2C[C@@](C)(OC)[C@@H](OC(=O)CCNCCCCNc3ccc4c(=O)c(C(=O)O)cn(CC)c4c3)[C@H](C)O2)[C@H](C)[C@@H](O[C@@H]2O[C@H](C)C[C@H](N(C)C)[C@H]2O)[C@](C)(O)C[C@@H](C)CN(C)[C@H](C)[C@@H](O)[C@]1(C)O	> 32	8 (≈ 7.23 µM)	4 (≈ 3.62 µM)	1 (≈ 0.904 µM)	8 (≈ 7.23 µM)	> 32	8 (≈ 7.23 µM)	2 (≈ 1.81 µM)
CC[C@H]1OC(=O)[C@H](C)[C@@H](O[C@H]2C[C@@](C)(OC)[C@@H](OC(=O)CCNCCNc3cc4c(cc3F)c(=O)c(C(=O)O)cn4C3CC3)[C@H](C)O2)[C@H](C)[C@@H](O[C@@H]2O[C@H](C)C[C@H](N(C)C)[C@H]2O)[C@](C)(O)C[C@@H](C)C(=O)[C@H](C)[C@@H](O)[C@]1(C)O	8 (≈ 7.32 µM)	0.5 (≈ 0.457 µM)	0.5 (≈ 0.457 µM)	≤ 0.125	≤ 0.125	4 (≈ 3.66 µM)	0.25 (≈ 0.229 µM)	≤ 0.125
CC[C@H]1OC(=O)[C@H](C)[C@@H](O[C@H]2C[C@@](C)(OC)[C@@H](OC(=O)CCN(C)CCNc3cc4c(cc3F)c(=O)c(C(=O)O)cn4C3CC3)[C@H](C)O2)[C@H](C)[C@@H](O[C@@H]2O[C@H](C)C[C@H](N(C)C)[C@H]2O)[C@](C)(O)C[C@@H](C)CN(C)[C@H](C)[C@H]2OC(=O)O[C@@]21C	8 (≈ 6.97 µM)	16 (≈ 13.9 µM)	2 (≈ 1.74 µM)	≤ 0.125	≤ 0.125	4 (≈ 3.48 µM)	2 (≈ 1.74 µM)	1 (≈ 0.871 µM)
CC[C@H]1OC(=O)[C@H](C)[C@@H](O[C@H]2C[C@@](C)(OC)[C@@H](O)[C@H](C)O2)[C@H](C)[C@@H](O[C@@H]2O[C@H](C)C[C@H](N(C)C)[C@H]2O)[C@](C)(O)C[C@@H](C)CN(C)[C@H](C)[C@@H](O)[C@]1(C)O [AZITHROMYCIN]	1 (≈ 1.34 µM)	> 64	> 64	8 (≈ 10.7 µM)	8 (≈ 10.7 µM)	> 64	> 64	> 64
CC[C@H]1OC(=O)[C@H](C)[C@@H](O[C@H]2C[C@@](C)(OC)[C@@H](OC(=O)CCNCCCCNc3cc4c(cc3F)c(=O)c(C(=O)O)cn4C3CC3)[C@H](C)O2)[C@H](C)[C@@H](O[C@@H]2O[C@H](C)C[C@H](N(C)C)[C@H]2O)[C@](C)(O)C[C@@H](C)C(=O)[C@H](C)[C@@H](O)[C@]1(C)O	2 (≈ 1.78 µM)	8 (≈ 7.13 µM)	2 (≈ 1.78 µM)	≤ 0.125	≤ 0.125	> 64	2 (≈ 1.78 µM)	8 (≈ 7.13 µM)
CC[C@H]1OC(=O)[C@H](C)[C@@H](O[C@H]2C[C@@](C)(OC)[C@@H](OC(=O)CCNCCNc3cc4c(=O)c(C(=O)OC)cn(C5CC5)c4cc3Cl)[C@H](C)O2)[C@H](C)[C@@H](O[C@@H]2O[C@H](C)C[C@H](N(C)C)[C@H]2O)[C@](C)(O)C[C@@H](C)C(=O)[C@H](C)[C@@H](O)[C@]1(C)O	2 (≈ 1.78 µM)	0.125 (≈ 0.111 µM)	16 (≈ 14.2 µM)	≤ 0.125	≤ 0.125	> 64	≤ 0.125	≤ 0.125
